{"data": "Assay results gathered from unrelated publications", "ESR2": "Estrogen receptor beta (ESR2, Homo sapiens, UniProt Q92731)", "note": "Protocols differ between the studies behind these lines. pEC50, pIC50, pKd, pKi: −log10 of the molar value."}
{"SMILES": "O=C(CCCc1ccc(N(CCCl)CCCl)cc1)NCCC1CCN(CCOc2ccc(Oc3c(-c4ccc(O)cc4)sc4cc(O)ccc34)cc2)CC1", "target": "ESR2", "assay": "ligand displacement, radioligand", "endpoint": "pIC50", "result": 7.17}
{"SMILES": "CCCS(=O)(=O)Nc1ccc(F)c(C(=O)c2c[nH]c3ncc(Br)cc23)c1F", "target": "Dual specificity mitogen-activated protein kinase kinase 4 (MAP2K4, Homo sapiens, UniProt P45985)", "assay": "enzyme activity, inhibitor, ADP detection", "endpoint": "pIC50", "result": 5.85}
{"SMILES": "c1c[nH]cn1", "target": "Nitric oxide synthase, inducible (Nos2, Mus musculus, UniProt P29477)", "assay": "binding", "endpoint": "pKd", "result": 4.25}
{"SMILES": "CC(C)C[C@H](NC(=O)[C@H](Cc1ccccc1)NC(=O)[C@H](Cc1ccc(O)cc1)NC(=O)CNC(=O)[C@H](CCCCN)NC(=O)[C@H](CO)NC(=O)[C@H](CCC(N)=O)NC(=O)CNC(=O)[C@@H](NC(=O)[C@H](CO)NC(=O)[C@@H]1CCCN1C(=O)[C@H](CO)NC(=O)[C@H](CCC(N)=O)NC(=O)[C@H](Cc1ccc(O)cc1)NC(=O)[C@H](CCC(=O)O)NC(=O)[C@H](C)NC(=O)[C@H](CCCCN)NC(=O)[C@@H](N)Cc1ccccc1)C(C)C)C(=O)N[C@@H](Cc1ccccc1)C(=O)N[C@@H](CCCNC(=N)N)C(=O)N1CCC[C@H]1C(=O)N[C@@H](CCCNC(=N)N)C(=O)N[C@@H](CC(N)=O)C(N)=O", "target": "Neuromedin-U receptor 1 (NMUR1, Homo sapiens, UniProt Q9HB89)", "assay": "inositol phosphate, agonist, TR-FRET", "endpoint": "pEC50", "result": 9.35}
{"SMILES": "CC(C)CCC[C@@H](C)[C@H]1CC[C@H]2[C@@H]3C[C@@H](n4cncc4CCN)[C@@]4(O)C[C@@H](O)CC[C@]4(C)[C@H]3CC[C@]12C", "target": "Bifunctional epoxide hydrolase 2 (EPHX2, Homo sapiens, UniProt P34913)", "assay": "enzyme activity, inhibitor", "endpoint": "pIC50", "result": "< 4.00"}
{"SMILES": "CC(C)[C@@H]1NC(=O)[C@@H]2CCCN2C(=O)[C@H](Cc2ccccc2)NC(=O)CSC[C@@H](C(=O)N[C@@H](Cc2ccc(O)cc2)C(N)=O)NC(=O)[C@H](Cc2c[nH]c3ccccc23)NC(=O)[C@H](CCCCN)NC(=O)[C@H](Cc2ccccc2)N(C)C(=O)[C@H](Cc2ccccc2)NC1=O", "target": "Stimulator of interferon genes protein (STING1, Homo sapiens, UniProt Q86WV6, H232R)", "assay": "ligand displacement, TR-FRET", "endpoint": "pIC50", "result": 6.74}
{"SMILES": "Nc1nccc(-c2cccc(-c3ccccc3)c2)n1", "target": "Phosphatidylinositol 5-phosphate 4-kinase type-2 gamma (PIP4K2C, Homo sapiens, UniProt Q8TBX8)", "assay": "binding", "endpoint": "pKd", "result": 7.19}
{"SMILES": "C[C@H]1CCC[C@H](O)CCC/C=C/c2cc(O)cc(O)c2C(=O)O1", "target": "ESR2", "assay": "reporter gene, agonist, luciferase", "endpoint": "pEC50", "result": 9.36}
{"SMILES": "CCCCCCCCCCCCCC1OC(=O)/C1=C\\CCCCCS(N)(=O)=O (stereo not drawn)", "target": "Phosphatidylserine lipase ABHD16A (Homo sapiens, UniProt O95870)", "assay": "enzyme activity, inhibitor", "endpoint": "pIC50", "result": "6.00 to 6.30"}
{"SMILES": "Oc1ccc(/C=C/c2cc(O)cc(O)c2)cc1", "target": "Troponin C, slow skeletal and cardiac muscles (TNNC1, Human, UniProt P63316)", "assay": "binding, NMR", "endpoint": "pKd", "result": 3.62}
{"SMILES": "CCC(C)c1cccc(C(C)CC)c1O (stereo not drawn)", "target": "Potassium/sodium hyperpolarization-activated cyclic nucleotide-gated channel 1 (Hcn1, Mus musculus, UniProt O88704)", "assay": "ion current, two-electrode voltage clamp", "setting": "oocytes", "endpoint": "pIC50", "result": "~4.52"}
{"SMILES": "O=C(O)C1=CC(O)CC1 (stereo not drawn)", "target": "Calcium/calmodulin-dependent protein kinase type II subunit alpha (Rattus norvegicus, UniProt P11275)", "assay": "cell-free assay, radioligand", "setting": "pH 6", "endpoint": "pKi", "result": 5.80}
